Reference: ChEMBL document CHEMBL4673258, “Discovery of IPN60090, a Clinical Stage Selective Glutaminase-1 (GLS-1) Inhibitor with Excellent Pharmacokinetic and Physicochemical Properties” (J Med Chem, 2020)

Columns and labels:
[1] = Intrinsic clearance in monkey liver microsomes assessed per kg protein at 1 uM measured up to 45 mins in presence of NADPH by LC-MS/MS analysis; assay type: ADME, Macaca mulatta, Microsome; settings: rhesus monkey, 0.75 h
[2] = Intrinsic clearance in mouse liver microsomes assessed per kg protein at 1 uM measured up to 45 mins in presence of NADPH by LC-MS/MS analysis; assay type: ADME, Microsome; settings: 0.75 h
[3] = Intrinsic clearance in monkey hepatocytes […] at 2 uM measured after 15 to 120 mins by LC-MS analysis; assay type: ADME, cell-based, Macaca mulatta, Hepatocyte; settings: rhesus monkey, time 15-120 min
[4] = Intrinsic clearance in dog hepatocytes […] at 2 uM measured after 15 to 120 mins by LC-MS analysis; assay type: ADME, cell-based, Canis lupus familiaris, Hepatocyte; settings: time 15-120 min
Summary of the method: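 Hepatocytes at 2×10^6 viable cells/mL, mixed with an equal volume of 2 μM compound in KHB buffer. Incubated at 37 °C and quenched with ACN at 0, 15, 30, 60 and 120 min. Analysed by LC/MS, with percent remaining from peak area ratio to internal standard against 0 min. Half-life from a single-phase exponential fit.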

[5] = human, microsomes, 0.75 h, 1 µM
[6] = Permeability across basolateral to apical side in human Caco-2 cells at 10 uM measured after 90 mins by LC-MS/MS analysis; assay type: ADME, cell-based
Summary of the method: (§1)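 Caco-2 monolayers grown 21–28 days on polycarbonate filter inserts, with TEER and Lucifer Yellow checked before and after. Compound at 10 μM in HBSS with 25 mM HEPES, pH 7.4. Run A→B and B→A at 37 °C for 90 min. Receiver and donor samples quantified by LC-MS/MS.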

[7] = Permeability across apical to basolateral side in human Caco-2 cells at 10 uM measured after 90 mins by LC-MS/MS analysis; assay type: ADME, cell-based; summary of the method: as §1
[8] = Intrinsic clearance in mouse hepatocytes […] at 2 uM measured after 15 to 120 mins by LC-MS analysis; assay type: ADME, cell-based, Hepatocyte; settings: time 15-120 min
[9] = Half life in Sprague-Dawley rat at 0.3 mg/kg, iv by LC-MS/MS analysis; assay type: ADME, organism-based; settings: in vivo
Summary of the method: (§2)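 Bis-hydrochloride salt given to male Sprague-Dawley rats (200–300 g) or male beagle dogs (7–10 kg), fasted overnight and fed 4 h postdose. IV dose 0.3 mg/kg (rat dorsal foot vein, dog cephalic vein) or PO gavage 3 mg/kg.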

[10] = Oral bioavailability in Beagle dog at 3 mg/kg administered via gavage by LC-MS/MS analysis; assay type: ADME, organism-based, Canis lupus familiaris; settings: in vivo; summary of the method: as §2
[11] = Oral bioavailability in Sprague-Dawley rat at 2 mg/kg administered via gavage by LC-MS/MS analysis; assay type: ADME, organism-based; settings: in vivo
[12] = Cmax in Beagle dog at 3 mg/kg, po administered via gavage by LC-MS/MS analysis; assay type: ADME, organism-based, Canis lupus familiaris; parameters: route oral, dose 3 mg/kg; settings: in vivo
Summary of the method: (§3)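 Male beagle dogs (7–10 kg), fasted overnight and fed 4 h postdose, received the bis-hydrochloride salt at 3 mpk by oral gavage. Plasma concentrations by LC-MS/MS; Cmax and AUClast from the oral dose.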

[13] = Half life in Beagle dog at 0.3 mg/kg, iv by LC-MS/MS analysis; assay type: ADME, organism-based, Canis lupus familiaris; settings: in vivo; for t1/2: 0.3 mg/kg; summary of the method: as §2
[14] = Volume of distribution at steady state in Beagle dog at 0.3 mg/kg, iv by LC-MS/MS analysis; assay type: ADME, organism-based, Canis lupus familiaris; settings: in vivo; for Vdss: 0.3 mg/kg; summary of the method: as §2
[15] = Volume of distribution at steady state in Sprague-Dawley rat at 0.3 mg/kg, iv by LC-MS/MS analysis; assay type: ADME, organism-based; settings: in vivo; summary of the method: as §2
[16] = AUClast in Sprague-Dawley rat at 2 mg/kg, po administered via gavage by LC-MS/MS analysis; assay type: ADME, organism-based; parameters: route oral, time 0 - last, dose 2 mg/kg; settings: in vivo
[17] = AUClast in Beagle dog at 3 mg/kg, po administered via gavage by LC-MS/MS analysis; assay type: ADME, organism-based, Canis lupus familiaris; parameters: time 0 - last, route oral, dose 3 mg/kg; settings: in vivo; summary of the method: as §3
[18] = Cmax in Sprague-Dawley rat at 2 mg/kg, po administered via gavage by LC-MS/MS analysis; assay type: ADME, organism-based; parameters: route oral, dose 2 mg/kg; settings: in vivo
[19] = Volume of distribution at steady state in cynomolgus monkey at 0.3 mg/kg, iv by LC-MS/MS analysis; assay type: ADME, organism-based, Macaca fascicularis; settings: in vivo, read-out: Vdss
Summary of the method: (§4)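 Bis-hydrochloride salt dosed 0.3 mg/kg IV and 3 mg/kg PO (mouse: 3 mg/kg IV, 10 mg/kg PO); female CD-1 mice, male beagle dogs, male cynomolgus monkeys; monkeys and dogs fasted overnight and fed 4 h postdose. IV via tail (mouse) or cephalic vein; PO by oral (mouse) or nasal (monkey) gavage. K2EDTA plasma sampled predose to 24 h; LC-MS/MS. CL, Vdss, t1/2 from IV; F% from oral dose.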

[20] = Oral bioavailability in cynomolgus monkey at 3 mg/kg administered via gavage by LC-MS/MS analysis; assay type: ADME, organism-based, Macaca fascicularis; settings: in vivo; summary of the method: as §4
[21] = Free plasma concentration in NSG mouse xenografted with human H460 cells at 250 mg/kg, po administered as single dose via gavage measured after 8 hrs by LC-MS analysis; assay type: ADME, organism-based; settings: in vivo
[22] = Cmax in CD-1 mouse at 10 mg/kg, po administered via gavage by LC-MS/MS analysis; assay type: ADME, organism-based; parameters: route oral, dose 10 mg/kg; settings: in vivo
Summary of the method: (§5)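 Female CD-1 mice (20–30 g), food and water ad libitum, given the bis-hydrochloride salt at 10 mpk by oral gavage. Plasma quantified by LC-MS/MS; Cmax and AUClast from the oral dose.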

[23] = Free plasma concentration in NSG mouse xenografted with human H460 cells at 10 mg/kg, po administered as single dose via gavage measured after 24 hrs by LC-MS analysis; assay type: ADME, organism-based; settings: in vivo
[24] = AUClast in CD-1 mouse at 10 mg/kg, po administered via gavage by LC-MS/MS analysis; assay type: ADME, organism-based; parameters: time 0 - last, route oral, dose 10 mg/kg; settings: in vivo; summary of the method: as §5
[25] = Half life in CD-1 mouse at 3 mg/kg, iv by LC-MS/MS analysis; assay type: ADME, organism-based; settings: in vivo; summary of the method: as §4
[26] = Oral bioavailability in CD-1 mouse at 10 mg/kg administered via gavage by LC-MS/MS analysis; assay type: ADME, organism-based; settings: in vivo; summary of the method: as §4
[27] = Volume of distribution at steady state in CD-1 mouse at 3 mg/kg, iv by LC-MS/MS analysis; assay type: ADME, organism-based; settings: in vivo, read-out: Vdss; summary of the method: as §4
[28] = Cmax in cynomolgus monkey at 3 mg/kg, po administered via gavage by LC-MS/MS analysis; assay type: ADME, organism-based, Macaca fascicularis; parameters: route oral, dose 3 mg/kg; settings: in vivo
Summary of the method: (§6)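 Male cynomolgus monkeys (3–5 kg), fasted overnight and fed 4 h postdose, dosed with the bis-hydrochloride salt at 3 mpk by nasal gavage. Blood from saphenous or cephalic vein into K2EDTA at predose and 0.083–24 h (0.083, 0.25, 0.5, 1, 2, 4, 8, 24 h). Plasma quantified by LC-MS/MS; Cmax and AUClast from the oral dose.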

[29] = Free plasma concentration in NSG mouse xenografted with human H460 cells at 250 mg/kg, po administered as single dose via gavage measured after 24 hrs by LC-MS analysis; assay type: ADME, organism-based; settings: in vivo
[30] = Free plasma concentration in NSG mouse xenografted with human H460 cells at 50 mg/kg, po administered as single dose via gavage measured after 8 hrs by LC-MS analysis; assay type: ADME, organism-based; settings: in vivo
Summary of the method: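 Female NSG mice, 6–10 weeks old, bearing H460 tumours (5×10^5 cells with matrigel 1:1) of 300–400 mm³. Given a single oral gavage dose of bis-hydrochloride salt in 0.5% methylcellulose. Six animals per group. Free plasma concentration taken at 8 or 24 h, given as mean with standard deviation.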

[31] = Cmax in Sprague-Dawley rat at 3 mg/kg, po administered via gavage by LC-MS/MS analysis; assay type: ADME, organism-based; parameters: route oral, dose 3 mg/kg; settings: in vivo
Summary of the method: (§7)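 Male Sprague-Dawley rats (200–300 g), fasted overnight and fed 4 h postdose, given the bis-hydrochloride salt at 3 mpk by oral gavage. Tail-vein blood into K2EDTA taken predose and at 0.083–24 h (0.083, 0.25, 0.5, 1, 2, 4, 8, 24 h). Plasma analysed by LC-MS/MS; Cmax and AUClast derived from the oral dose.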

[32] = Half life in cynomolgus monkey at 0.3 mg/kg, iv by LC-MS/MS analysis; assay type: ADME, organism-based, Macaca fascicularis; settings: in vivo; summary of the method: as §4
[33] = Clearance in cynomolgus monkey at 0.3 mg/kg, iv by LC-MS/MS analysis; assay type: ADME, organism-based, Macaca fascicularis; settings: in vivo; summary of the method: as §4
[34] = Oral bioavailability in Sprague-Dawley rat at 3 mg/kg administered via gavage by LC-MS/MS analysis; assay type: ADME, organism-based; settings: in vivo; summary of the method: as §2
[35] = Free plasma concentration in NSG mouse xenografted with human H460 cells at 10 mg/kg, po administered as single dose via gavage measured after 8 hrs by LC-MS analysis; assay type: ADME, organism-based; settings: in vivo
[36] = AUClast in cynomolgus monkey at 3 mg/kg, po administered via gavage by LC-MS/MS analysis; assay type: ADME, organism-based, Macaca fascicularis; parameters: route oral, time 0 - last, dose 3 mg/kg; settings: in vivo; summary of the method: as §6
[37] = AUClast in Sprague-Dawley rat at 3 mg/kg, po administered via gavage by LC-MS/MS analysis; assay type: ADME, organism-based; parameters: route oral, time 0 - last, dose 3 mg/kg; settings: in vivo; summary of the method: as §7
[38] = Clearance in Beagle dog at 0.3 mg/kg, iv by LC-MS/MS analysis; assay type: ADME, organism-based, Canis lupus familiaris; settings: in vivo; summary of the method: as §4

SMILES | CLint [4] | permeability [6] | permeability [7] | t1/2 [9] | F [10] | Cmax [12] | t1/2 [13] | Vdss [14] | Vdss [15] | AUClast [17] | Cmax [31] | F [34] | AUClast [37] | further results
CNC(=O)c1cn(C[C@H](F)CCc2ccc(NC(=O)Cc3cc(OC4CC(F)(F)C4)cc(C)n3)nn2)nn1 [IPN-60090] | 7 mL/min/kg | 25 10^-6 cm/s | 5.2 10^-6 cm/s | – | – | – | – | – | – | – | – | – | – | CLint [1]: 21 mL/min/kg; CLint [2]: 55 mL/min/kg; CLint [3]: 12 mL/min/kg; CLH [5]: <= 0.7 ml/min; CLint [8]: 16 mL/min/kg
CNC(=O)c1cn(C[C@H](F)CCc2ccc(NC(=O)Cc3cc(-c4cccc(OC(F)(F)F)c4)ccn3)nn2)nn1.Cl | – | – | – | 2.7 h | 8% | 0.58 µM | 2.5 h | 0.5 L/kg | 1 L/kg | 2.5 µM·h | – | – | – | F [11]: 19%; AUClast [16]: 1.2 µM·h; Cmax [18]: 0.35 µM
CNC(=O)c1cn(C[C@H](F)CCc2ccc(NC(=O)Cc3cc(OC4CC(F)(F)C4)ccn3)nn2)nn1 | 4 mL/min/kg | 20 10^-6 cm/s | 1.8 10^-6 cm/s | – | – | – | – | – | – | – | – | – | – | –
CNC(=O)c1cn(C[C@H](F)CCc2ccc(NC(=O)Cc3cc(-c4cccc(OC(F)(F)F)c4)ccn3)nn2)nn1 | 12 mL/min/kg | 21 10^-6 cm/s | 5.8 10^-6 cm/s | – | – | – | – | – | – | – | – | – | – | –
CNC(=O)c1cn(C[C@H](F)CCc2ccc(NC(=O)Cc3cc(OC4CC(F)(F)C4)cc(C)n3)nn2)nn1.Cl.Cl | – | – | – | 5.3 h | > 100% | 31 µM | – | – | 0.1 L/kg | 250 µM·h | 32 µM | 70% | 208 µM·h | Vd [19]: 0.31 L/kg; bioavailability [20]: 72%; Cp(f) [21]: 0.316 µM; Cmax [22]: 19 µM; Cp(f) [23]: 0.006 µM; half-life ([13]; Beagle): 5.3 h; AUClast [24]: 67 µM·h; half-life [25]: 1 h; Vd ([14]; Beagle, read-out: Vdss): 0.18 L/kg; F [26]: 89%; Vd [27]: 0.27 L/kg; Cmax [28]: 6.5 µM; Cp(f) [29]: 0.316 µM; Cp(f) [30]: 0.198 µM; half-life [32]: 0.9 h; clearance [33]: 8 mL/min/kg; Cp(f) [35]: 0.029 µM; AUC(0-t) [36]: 8.7 µM·h; clearance [38]: 0.59 mL/min/kg
CNC(=O)c1cn(C[C@H](F)CCc2ccc(NC(=O)Cc3cc(C(F)(F)F)cc(C)n3)nn2)nn1 | 9 mL/min/kg | 25 10^-6 cm/s | 7.7 10^-6 cm/s | 3.3 h | 21% | 4.5 µM | 2.6 h | 0.2 L/kg | 0.2 L/kg | 23 µM·h | 4.4 µM | 28% | 24 µM·h | –
